# From ChEMBL document CHEMBL2384900, “Synthesis and cytotoxicity of oligomycin A derivatives modified in the side chain” (Bioorg Med Chem, 2013)
# Columns and labels:
# Streptomyces fradiae [1] = test: Antibacterial activity against Streptomyces fradiae ATCC 19609 at 1 nmol/disk after 24 hrs; format: functional
# How it was run: (§1)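 Disk diffusion assay. Streptomyces fradiae spores are mixed into MG soft agar (0.7% agar, pH 7.5) and poured over MG agar plates (2% agar), 10⁷ spores per dish. After the agar sets, paper disks impregnated with compound are placed on the plates. Plates are incubated 24 h at 28 °C, and the diameter of the growth-inhibition halo around each disk is measured.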
# [2] = Cytotoxicity against human hFB-hTERT6 cells after 72 hrs by MTT assay; format: cell-based; settings: hFB-hTERT6, 72 h
# How it was run: (§2)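 Cells are exposed to compound for 72 h, and viability is then read by MTT assay. IC50 is reported as the mean of 3 independent measurements with SD. hFB-hTERT6 is a non-malignant human skin fibroblast line.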
# HCT-116 = test: Cytotoxicity against human HCT116 cells after 72 hrs by MTT assay; format: functional, cell-based; settings: HCT-116, 72 h; how it was run: as §2
# K562 = test: Cytotoxicity against human K562 cells after 72 hrs by MTT assay; format: functional, cell-based; settings: K562, 72 h; how it was run: as §2
# Streptomyces fradiae [3] = test: Antibacterial activity against Streptomyces fradiae ATCC 19609 at 0.001 nmol/disk after 24 hrs; format: functional
# How it was run: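 Disk diffusion on S. fradiae: spore suspension mixed into MG soft agar (0.7%), pH 7.5, poured over MG agar (2%) at 10⁷ spores per dish; after solidification, paper disks carrying test compound laid on lawn; grown 24 h at 28 °C; growth-inhibition halo diameter around disks measured.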
# Streptomyces fradiae [4] = test: Antibacterial activity against Streptomyces fradiae ATCC 19609 at 10 nmol/disk after 24 hrs; format: functional; how it was run: as §1
# Streptomyces fradiae [5] = test: Antibacterial activity against Streptomyces fradiae ATCC 19609 at 0.1 nmol/disk after 24 hrs; format: functional; how it was run: as §1
# Streptomyces fradiae [6] = test: Antibacterial activity against Streptomyces fradiae ATCC 19609 at 100 nmol/disk after 24 hrs; format: functional; how it was run: as §1
Structure (SMILES),diameter of the inhibition zone (DIZ) (Streptomyces fradiae [1]) [mm],IC50 [2] [µM],IC50 (HCT-116) [µM],IC50 (K562) [µM],diameter of the inhibition zone (DIZ) (Streptomyces fradiae [3]) [mm],diameter of the inhibition zone (DIZ) (Streptomyces fradiae [4]) [mm],diameter of the inhibition zone (DIZ) (Streptomyces fradiae [5]) [mm],diameter of the inhibition zone (DIZ) (Streptomyces fradiae [6]) [mm]
CC[C@H]1/C=C/C=C/C[C@@H](C)[C@H](O)[C@@](C)(O)C(=O)[C@@H](C)[C@H](O)[C@@H](C)C(=O)[C@@H](C)[C@H](O)[C@@H](C)/C=C/C(=O)O[C@@H]2[C@H](C)[C@H](CC1)O[C@]1(CC[C@H](C)[C@H](C[C@H](C)n3cc(C(=O)NCCN(C)C)nn3)O1)[C@H]2C,8,2,0.7,0.22,,,,
CC[C@@H]1/C=C/C=C/C[C@H](C)[C@H](O)[C@](C)(O)C(=O)[C@H](C)[C@@H](O)[C@H](C)C(=O)[C@H](C)[C@@H](O)[C@H](C)/C=C/C(=O)O[C@H]2[C@@H](C)[C@@H](CC1)O[C@@]1(CC[C@@H](C)[C@@H](C[C@H](C)O)O1)[C@@H]2C [OLIGOMYCIN A],,7.5,1,0.16,10,,,
CC[C@H]1/C=C/C=C/C[C@@H](C)[C@H](O)[C@@](C)(O)C(=O)[C@@H](C)[C@H](O)[C@@H](C)C(=O)[C@@H](C)[C@H](O)[C@@H](C)/C=C/C(=O)O[C@@H]2[C@H](C)[C@H](CC1)O[C@]1(CC[C@H](C)[C@H](C[C@H](C)N=[N+]=[N-])O1)[C@H]2C,7.5,1.9,0.2,0.14,,,,
CC[C@H]1/C=C/C=C/C[C@@H](C)[C@H](O)[C@@](C)(O)C(=O)[C@@H](C)[C@H](O)[C@@H](C)C(=O)[C@@H](C)[C@H](O)[C@@H](C)/C=C/C(=O)O[C@@H]2[C@H](C)[C@H](CC1)O[C@]1(CC[C@H](C)[C@H](C[C@H](C)n3cc(C(=O)OC)nn3)O1)[C@H]2C,,2,,0.15,,8,,
CC[C@H]1/C=C/C=C/C[C@@H](C)[C@H](O)[C@@](C)(O)C(=O)[C@@H](C)[C@H](O)[C@@H](C)C(=O)[C@@H](C)[C@H](O)[C@@H](C)/C=C/C(=O)O[C@@H]2[C@H](C)[C@H](CC1)O[C@]1(CC[C@H](C)[C@H](C[C@@H](C)OS(C)(=O)=O)O1)[C@H]2C,,,6.4,5.8,,,9.5,
CC[C@H]1/C=C/C=C/C[C@@H](C)[C@H](O)[C@@](C)(O)C(=O)[C@@H](C)[C@H](O)[C@@H](C)C(=O)[C@@H](C)[C@H](O)[C@@H](C)/C=C/C(=O)O[C@@H]2[C@H](C)[C@H](CC1)O[C@]1(CC[C@H](C)[C@H](C[C@H](C)n3cc(C(=O)O)nn3)O1)[C@H]2C,,> 50,,> 12.5,,,,8
CC[C@H]1/C=C/C=C/C[C@@H](C)[C@H](O)[C@@](C)(O)C(=O)[C@@H](C)[C@H](O)[C@@H](C)C(=O)[C@@H](C)[C@H](O)[C@@H](C)/C=C/C(=O)O[C@@H]2[C@H](C)[C@H](CC1)O[C@]1(CC[C@H](C)[C@H](C[C@H](C)n3cc(-c4ccccc4)nn3)O1)[C@H]2C,,3,,0.15,,,7.5,
